Experimental data from different studies.
Protocols differ between the studies behind these lines.
BCHE: Cholinesterase (BCHE, Homo sapiens, UniProt P06276)

Compound | target | observed | action | method | tested at | inhibition [%]
CN(CCN1CCC(OC(=O)Nc2ccccc2-c2ccccc2)CC1)C(=O)c1ccc(CN2CCC(C(N)=O)CC2)cc1 | Melanocortin receptor 4 (MC4R, Homo sapiens, UniProt P32245) | ligand displacement | – | radioligand | 1 µM | 1
C#Cc1n[nH]c2c(-c3cn([C@@H](C)c4ccccn4)c(=O)[nH]c3=O)cc(F)cc12 | Fibroblast growth factor receptor 1 (FGFR1, Homo sapiens, UniProt P11362) | enzyme activity | inhibitor | – | 0.1 µM | 5.4
C=CCn1c2cc(OC(=O)CCCCN3CCN(Cc4ccccc4C)CC3)ccc2c2ccnc(C)c21 | BCHE | enzyme activity | inhibitor | Ellman | 1 µM | 39.8
COc1cc(Nc2ncc(F)c(Nc3ccc4c(n3)NC(=O)C(C)(C)O4)n2)cc(OC)c1OC | Interferon-induced, double-stranded RNA-activated protein kinase (EIF2AK2, Homo sapiens, UniProt P19525) | binding | – | competition with immobilised ligand | 10 µM | 86
C=CCn1c2cc(OC(=O)CCCCCCN3CCN(Cc4ccccc4)CC3)ccc2c2ccnc(C)c21 | BCHE | enzyme activity | inhibitor | Ellman | 1 µM | 36.8
COc1ccc(S(=O)(=O)N2CCCCC2)cc1C | Cysteinyl leukotriene receptor 1 (CYSLTR1, Homo sapiens, UniProt Q9Y271) | ligand displacement | – | radioligand | 10 µM | < 30
CC(C)C[C@H](NC(=O)[C@H](Cc1ccccc1)NC(=O)c1cnccn1)B(O)O | Plasma kallikrein (KLKB1, Homo sapiens, UniProt P03952) | enzyme activity | inhibitor | – | 33 µM | 94.2
C=CCn1c2cc(OC(=O)CCCCN3CCN(Cc4ccccc4Cl)CC3)ccc2c2ccnc(C)c21 | BCHE | enzyme activity | inhibitor | Ellman | 1 µM | 46.1
COc1ccc2c(c1)[nH]c1c(C)nccc12 | DNA dC->dU-editing enzyme APOBEC-3B (Homo sapiens, UniProt Q9UH17) | enzyme activity | inhibitor | fluorescence | 100 µM | 53.6
[C-]#[O+] | Catalase (CAT, Bos taurus, UniProt P00432) | enzyme activity | inhibitor | – | 1 mM | 70
O=C(Nc1cccnn1)N1CCN([C@@H]2CCOc3cc(C(F)(F)F)ccc32)CC1 | Somatostatin receptor type 1 (SSTR1, Homo sapiens, UniProt P30872) | cell-free assay | – | – | 20 µM | 10
Cn1cc(-c2cccc(N3CCc4c(sc5c4CC(C)(C)C5)C3=O)c2CO)cc(Nc2ccncn2)c1=O | Tyrosine-protein kinase Fgr (FGR, Homo sapiens, UniProt P09769) | enzyme activity | inhibitor | – | 1 µM | 53
C=CCn1c2cc(OC(=O)CCCCN3CCN(Cc4ccccc4)CC3)ccc2c2ccnc(C)c21 | BCHE | enzyme activity | inhibitor | Ellman | 1 µM | 38.5
